Experimental data: ChEMBL document CHEMBL4390663, “Cationic biaryl 1,2,3-triazolyl peptidomimetic amphiphiles: synthesis, antibacterial evaluation and preliminary mechanism of action studies” (Eur J Med Chem, 2019)
Values after ≈ are worked out from the molar mass of the structure shown.

Experiments:
Staphylococcus aureus [1] = assay: Antibacterial activity against methicillin-resistant Staphylococcus aureus NCTC 10442 incubated for 24 hrs by CLSI method; type: functional; conditions: NCTC 10442, 24 h
How it was run: (§1)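 Broth microdilution per CLSI aerobic guidance in Mueller Hinton broth, ambient air, 35 °C for 24 h. DMSO stocks were diluted in water, then serially diluted with double-strength broth inoculum added, for final 0.25–128 μg/mL. […] MIC was read visually as the lowest concentration inhibiting growth; the modal value of triplicates was recorded.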

Staphylococcus aureus [2] = assay: Antimicrobial activity against Staphylococcus aureus ATCC 29213 incubated for 24 hrs by CLSI method; type: functional; conditions: ATCC 29213, 24 h; how it was run: as §1
Clostridioides difficile [3] = assay: Antibacterial activity against Clostridium difficile NSW132 RT027 incubated for 48 hrs by CLSI method; type: functional; conditions: NSW132 RT027, 48 h
How it was run: (§2)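 Broth microdilution per CLSI anaerobe method in pre-reduced (2-4 h) Brucella broth with haemin and vitamin K, 35 °C anaerobically for 48 h. Compounds from 5 mg/mL DMSO stocks, twofold dilutions in water mixed with double-strength broth; final 0.25–128 μg/mL. […] Triplicate; modal MIC read visually as lowest concentration inhibiting growth.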

Streptococcus pneumoniae = assay: Antibacterial activity against Streptococcus pneumoniae ATCC 49619 incubated for 24 hrs by CLSI method; type: functional; conditions: ATCC 49619, 24 h
How it was run: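 CLSI broth microdilution in MHB with 2.5% lysed horse blood, 5% CO2, 35 °C, 24 h. Compounds from 5 mg/mL DMSO stocks diluted in water plus double-strength broth; final 0.25–128 μg/mL. […] Triplicate; modal MIC read visually as lowest growth-inhibiting concentration.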

Clostridioides difficile [4] = assay: Antibacterial activity against Clostridium difficile ATCC 700057 incubated for 48 hrs by CLSI method; type: functional; conditions: ATCC 700057, 48 h; how it was run: as §2
Enterococcus faecalis = assay: Antibacterial activity against Enterococcus faecalis ATCC 29212 incubated for 24 hrs by CLSI method; type: functional; conditions: ATCC 29212, 24 h
[5] = Cytotoxicity against human HEK293 cells assessed as reduction in cell growth incubated for 20 hrs by resazurin dye-based fluorometric assay
How it was run: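 HEK293 cells, 5000 per well in DMEM + 10% FBS, exposed to compounds (top 32 μg/mL, 1:2 serial dilution ×8, ≤0.5% DMSO, duplicate) for 20 h at 37 °C, 5% CO2. Resazurin added (2.3 μg/mL final), 3 h further; fluorescence ex 560/em 590 nm. CC50 from sigmoidal dose-response fit against log concentration; tamoxifen standard.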

| SMILES | MIC (Staphylococcus aureus [1]) | MIC (Staphylococcus aureus [2]) | MIC (Clostridioides difficile [3]) | MIC (Streptococcus pneumoniae) | MIC (Clostridioides difficile [4]) | MIC (Enterococcus faecalis) | CC50 at 20 h [5] |
| --- | --- | --- | --- | --- | --- | --- | --- |
| CC(C)CCOc1ccc2ccccc2c1-c1c(OCc2cn(C[C@@H](CCCCN)NC(=O)[C@@H]3CCC(=O)N3)nn2)ccc2ccccc12.Cl | 16 µg/mL | 16 µg/mL | 64 µg/mL | 32 µg/mL | 32 µg/mL | 16 µg/mL |  |
| CC/C(=C(\c1ccccc1)c1ccc(OCCN(C)C)cc1)c1ccccc1 [TAMOXIFEN] |  |  |  |  |  |  | 13.1 µg/mL (≈ 35.3 µM) |
| CC(C)CCOc1ccc2ccccc2c1-c1c(OCc2cn(C[C@@H](CCCCN)NC(=O)C3CC3)nn2)ccc2ccccc12.Cl | 8 µg/mL | 8 µg/mL | 64 µg/mL | 16 µg/mL | 16 µg/mL | 8 µg/mL |  |
| CC(C)CCOc1ccc2ccccc2c1-c1c(OCc2cn(C[C@@H](CCCCN)NC(=O)OCc3ccccc3)nn2)ccc2ccccc12.Cl | 8 µg/mL | 4 µg/mL | 32 µg/mL | 16 µg/mL | 32 µg/mL | 8 µg/mL |  |
| CC(C)CCOc1ccc2ccccc2c1-c1c(OCc2cn(C[C@@H](CCCCN)NC(=O)Cc3ccc(Br)cc3)nn2)ccc2ccccc12.Cl | 8 µg/mL | 4 µg/mL | 64 µg/mL | 32 µg/mL | 32 µg/mL | 8 µg/mL |  |
| CC(C)CCOc1ccc2ccccc2c1-c1c(OCc2cn(C[C@@H](CCCCN)NC(=O)CCCc3ccccc3)nn2)ccc2ccccc12.Cl | 16 µg/mL | 8 µg/mL | 64 µg/mL | 32 µg/mL | 32 µg/mL | 8 µg/mL |  |
| CC(C)CCOc1ccc2ccccc2c1-c1c(OCc2cn(C[C@@H](CCCCN)NC(=O)c3ccco3)nn2)ccc2ccccc12.Cl | 8 µg/mL | 8 µg/mL | 32 µg/mL | 16 µg/mL | 16 µg/mL | 8 µg/mL |  |
| CC(C)CCOc1ccc2ccccc2c1-c1c(OCc2cn(C[C@@H](CCCCN)NC(=O)c3ccccc3)nn2)ccc2ccccc12.Cl | 8 µg/mL | 8 µg/mL | 32 µg/mL | 16 µg/mL | 32 µg/mL | 8 µg/mL |  |
| CC(C)CCOc1ccc2ccccc2c1-c1c(OCc2cn(C[C@@H](CCCCN)NC(=O)C3(N)CCOCC3)nn2)ccc2ccccc12.Cl.Cl | 16 µg/mL | 16 µg/mL | 64 µg/mL | 16 µg/mL | 32 µg/mL | 16 µg/mL |  |
| Cc1ccc(CC(=O)N[C@H](CCCCN)Cn2cc(COc3ccc4ccccc4c3-c3c(OCCC(C)C)ccc4ccccc34)nn2)cc1.Cl | 8 µg/mL | 8 µg/mL | 32 µg/mL | 32 µg/mL | 16 µg/mL | 8 µg/mL |  |
| CC(C)CCOc1ccc2ccccc2c1-c1c(OCc2cn(C[C@@H](CCCCN)NC(=O)C3=CCCC3)nn2)ccc2ccccc12.Cl | 8 µg/mL | 8 µg/mL | 64 µg/mL | 16 µg/mL | 32 µg/mL | 8 µg/mL |  |
| CC(C)CCOc1ccc2ccccc2c1-c1c(OCc2cn(C[C@@H](CCCCN)NC(=O)[C@@H](CCCNC(=N)N)NC(=O)CCCc3ccccc3)nn2)ccc2ccccc12.Cl.Cl | 4 µg/mL | 2 µg/mL | 16 µg/mL | 4 µg/mL | 8 µg/mL | 2 µg/mL |  |
